Laboratory results from ChEMBL document CHEMBL4376888, “Discovery of Potent, Selective, and Direct Acid Sphingomyelinase Inhibitors with Antidepressant Activity” (J Med Chem, 2020).
Activity calls are given as the source filed them. No cut-off for these calls is given here.

Legend:
Rattus norvegicus [1] = assay: Antidepressant activity in Sprague-Dawley rat model of reserpine-induced depression assessed as increase in frequency of upright at 6 to 24 mg/kg, ip administered twice daily for 2 weeks measured for 5 mins by open field test; assay type: functional, organism-based
Outline: (§1)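 Female SD rats (6-8 weeks, 200 g) given reserpine 4 mg/Kg ip daily to induce depression; test agent in 5% DMSO, 2% Tween 80, 5% glucose, ip twice daily for two weeks. Open field: 100×100 cm box, 25 squares, walls about 42 cm, tested 7:30–12:00. Rat placed in central square; centre time, grid crossings, rearing and grooming recorded over 5 min. n=8, mean ± SD.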

[2] = Ratio of drug uptake in Sprague-Dawley rat brain to plasma at 48 mg/kg, ip after 4 hrs by LC-MS/MS analysis; assay type: ADME, organism-based; settings: read-out: BPR
Outline: (§2)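 Nine female SD rats, three per time point, single ip dose of 48 mg/Kg. At 0.5, 2 and 4 h rats were anesthetized with CO2. Heart blood was taken into EDTA-K2 and centrifuged 1500 g, 10 min, for plasma. Brain was weighed and homogenized 1:5 in 20% methanol-water. LC-MS/MS on a C18 column. Mean of 3.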

[3] = Drug concentration in Sprague-Dawley rat plasma at 48 mg/kg, ip after 0.5 hrs by LC-MS/MS analysis; assay type: ADME, organism-based; outline: as §2
NIH3T3 = assay: Cytotoxicity against mouse NIH/3T3 cells assessed as reduction in cell viability after 24 hrs by MTT assay; assay type: cell-based; settings: Mus musculus, NIH3T3, 24 h
Outline: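 NIH3T3 cells in DMEM with 10 % FBS at 37 °C, 5 % CO₂, grown overnight, then inhibitor added for 24 h; viability read by MTT.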

[4] = Drug uptake in human CMEC/D3 cells at 40 uM after 0.5 to 4 hrs by HPLC analysis; assay type: ADME, cell-based; settings: hcmec/d3, 40 µM
Outline: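 hCMEC/D3 cells seeded at 2×10^5/well and grown to 80%. Compound added at a final 40 μM; serum-free medium as control. At time points, cells washed with ice-cold PBS, lysed on ice 30 min, spun 12000 rpm, 4 °C, 15 min. Lysate protein by BCA and compound content measured; uptake rate = lysate concentration/dose concentration. n=3.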

Rattus norvegicus [5] = assay: Antidepressant activity in Sprague-Dawley rat model of reserpine-induced depression assessed as increase in times passing the grid at 6 to 24 mg/kg, ip administered twice daily for 2 weeks measured for 5 mins by open field test; assay type: functional, organism-based; outline: as §1
[6] = biological target: T1, Sphingomyelin phosphodiesterase (Homo sapiens, UniProt P17405); assay: Inhibition of human Huh7 cell derived acid sphingomyelinase using NBD-sphingomyelin as substrate after 30 mins by fluorescence based assay
T1 sequence (P17405 whole entry): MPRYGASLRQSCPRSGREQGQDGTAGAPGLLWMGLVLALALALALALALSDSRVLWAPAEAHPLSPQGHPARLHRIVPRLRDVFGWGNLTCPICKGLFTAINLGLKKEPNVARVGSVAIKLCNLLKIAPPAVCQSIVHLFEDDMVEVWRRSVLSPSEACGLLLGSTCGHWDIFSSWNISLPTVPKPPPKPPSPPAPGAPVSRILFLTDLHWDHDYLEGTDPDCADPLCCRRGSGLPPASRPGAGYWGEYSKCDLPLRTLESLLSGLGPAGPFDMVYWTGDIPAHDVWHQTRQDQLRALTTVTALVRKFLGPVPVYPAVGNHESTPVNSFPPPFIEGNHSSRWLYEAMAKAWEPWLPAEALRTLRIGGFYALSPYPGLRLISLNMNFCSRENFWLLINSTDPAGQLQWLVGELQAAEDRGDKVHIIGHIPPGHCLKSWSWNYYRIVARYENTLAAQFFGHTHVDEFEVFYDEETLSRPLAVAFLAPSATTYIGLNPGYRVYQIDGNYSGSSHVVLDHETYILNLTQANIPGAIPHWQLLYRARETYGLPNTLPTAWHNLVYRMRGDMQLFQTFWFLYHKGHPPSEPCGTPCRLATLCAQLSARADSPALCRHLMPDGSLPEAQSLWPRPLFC
Outline: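 Cultured cells were lysed in 25 mM Tris-HCl pH 7.4, 5 mM EDTA, sonicated and cleared at 300 g. 400 μg protein incubated with NBD-sphingomyelin in 100 mM sodium acetate pH 4.7, 1% Triton X-100, 40 mM CaCl2, 100 μM ZnCl2. Inhibitors added in DMSO, 37 °C, 30 min. Stopped with chloroform/methanol 2:1; NBD-ceramide fluorescence after TLC.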

[7] = Ratio of drug uptake in Sprague-Dawley rat brain to plasma at 48 mg/kg, ip after 2 hrs by LC-MS/MS analysis; assay type: ADME, organism-based; settings: read-out: BPR; outline: as §2
Rattus norvegicus [8] = assay: Antidepressant activity in Sprague-Dawley rat model of reserpine-induced depression assessed as reduction in total time spent in center at 6 to 24 mg/kg, ip administered twice daily for 2 weeks measured for 5 mins by open field test; assay type: functional, organism-based; outline: as §1
[9] = Drug concentration in Sprague-Dawley rat brain at 48 mg/kg, ip after 0.5 hrs by LC-MS/MS analysis; assay type: ADME, organism-based; settings: read-out: Drug uptake; outline: as §2
Rattus norvegicus [10] = assay: In vivo inhibition of acid sphingomyelinase in Sprague-Dawley rat model of reserpine-induced depression assessed as reduction in enzyme activity in cerebral cortex at 24 mg/kg, ip administered twice daily for 2 weeks measured post-last dose by NBD-sphingomyelin substrate-based fluorescence assay (reference value: 53%); design: scale not given: the % may be the effect or the level left
[11] = Drug concentration in Sprague-Dawley rat plasma at 48 mg/kg, ip after 2 hrs by LC-MS/MS analysis; assay type: ADME, organism-based; outline: as §2
Rattus norvegicus [12] = assay: Antidepressant activity in Sprague-Dawley rat model of reserpine-induced depression assessed as increase in grooming frequency at 6 to 24 mg/kg, ip administered twice daily for 2 weeks measured for 5 mins by open field test; assay type: functional, organism-based; outline: as §1
[13] = Drug concentration in Sprague-Dawley rat brain at 48 mg/kg, ip after 2 hrs by LC-MS/MS analysis; assay type: ADME, organism-based; settings: read-out: Drug uptake; outline: as §2
[14] = biological target: T1, Sphingomyelin phosphodiesterase; assay: Inhibition of recombinant human acid sphingomyelinase (His62 to Pro628 residues) using NBD-sphingomyelin as substrate after 30 mins by fluorescence based assay
Outline: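 Buffer 100 mM sodium acetate pH 4.7, 1% Triton X-100, 40 mM CaCl2, 100 μM ZnCl2. Inhibitors in DMSO at various concentrations, 37 °C, 30 min. NBD-ceramide fluorescence after chloroform/methanol extraction and TLC.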

Rattus norvegicus [15] = assay: Antidepressant activity in ip dosed Sprague-Dawley rat model of reserpine-induced depression assessed as increase in sugar consumption treated twice daily for 2 weeks measured after 2 days of […] followed by 20 hrs water depletion and fasting by sugar water preference test; assay type: functional, organism-based
Outline: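 Reserpine model (4 mg/Kg ip daily) in female SD rats, treated ip twice daily for two weeks in DMSO/Tween 80/glucose vehicle. Drinking water replaced with 10% sucrose for 48 h, then food and water withheld for 20 h. Rats then given 10% sucrose and intake volume measured. n=8, mean ± SD.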

Rattus norvegicus [16] = assay: In vivo inhibition of acid sphingomyelinase in Sprague-Dawley rat model of reserpine-induced depression assessed as residual enzyme activity in hippocampus at 24 mg/kg, ip administered twice daily for 2 weeks measured post-last dose by NBD-sphingomyelin substrate-based fluorescence assay (reference value: 73%); assay type: functional
Outline: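 Cortex and hippocampus taken from half brain of reserpine-model rats treated ip twice daily for two weeks. Total protein by BCA. ASM assay on 300 μg protein with 4 μg NBD-sphingomyelin, run as the in vitro assay. NBD-ceramide fluorescence on TLC, expressed relative to normal control set at 100%. n=5, mean ± SD.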

Kp at 4 h [2]: 9.55 | concentration at 0.5 h [3]: 709 ng/mL | Drug uptake [4]: Active | IC50 [6]: 0.32 µM | Kp at 2 h [7]: 6.49 | concentration at 0.5 h [9]: 2120 ng/g | concentration at 2 h [11]: 762 ng/mL | concentration at 2 h [13]: 4760 ng/g | IC50 [14]: 3.37 µM
SMILES: O=C(NO)c1cc(OCc2ccc(-c3ccc(Cl)cc3)cc2)no1
Activity (Rattus norvegicus [1]): Active | IC50 (NIH3T3): 161 µM | Activity (Rattus norvegicus [5]): Active | Activity (Rattus norvegicus [8]): Active | Activity (Rattus norvegicus [10]): 27% | Activity (Rattus norvegicus [12]): Active | Activity (Rattus norvegicus [15]): Dose-dependent effect | Activity (Rattus norvegicus [16]): 33%
